# Screening data (PubChem BioAssay)
# Only a selection was taken, and hits are over-represented in it overall.
# INS promoter act – TRM-6 insulin promoter activation; TRM-6 cells, insulin promoter eGFP reporter, imaging; plate-scaled: unstimulated 0, stimulated control 100; activation, % at 2 µM; 0.81% of 130,000 active;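 active = activation at 2 µM above a set limit, confirmed on inspection of the cell images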;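 also: share of cells whose green reporter signal exceeds an intensity cutoff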
#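 Test system: human fetal islet-derived TRM-6 cells with tamoxifen-inducible insulin promoter–eGFP reporter. Compound dosing: 2 µM final, single concentration. Incubation: tamoxifen pre-incubation 15 h overnight, then compound exposure 48 h at 37 °C. Signal: fixed-cell fluorescence microscopy, eGFP plus Hoechst.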
# * = called active by the depositor; [ ] = another dose, or the depositor's remark.
SMILES,INS promoter act
O=C1c2cccc3c(N4CCCCC4)ccc(c23)C(=O)N1c1ccc(Cl)cn1,-5
c1ccc(Nc2nc(-c3cccnc3)cs2)nc1,0
O=C(O)CCn1nnc(-c2cccs2)n1,0
O=C(Nc1cc(C(F)(F)F)ccc1-n1cncn1)c1ccc(-c2ccccc2)cc1,78*
Cc1ccc(-c2n[nH]c(=S)n2-c2ccccc2)cc1,485*
COc1ccc(-c2nnn(CC(=O)NCc3ccccc3)n2)cc1OC,277
CCCCN(C)C1=CC2=CC(=C(C#N)C#N)CCC2CC1 (stereo not drawn),245*[fluoresces]
O=C(O)CCc1nnc(SCC(=O)Nc2cccc(C(F)(F)F)c2)[nH]c1=O,108
CCN(CC)c1ccc(C=C2C(=O)OC(c3ccccc3)OC2=O)cc1 (stereo not drawn),312*
COc1cc2nc(CN3CCN(S(=O)(=O)c4ccc(Cl)cc4)CC3)[nH]c(=O)c2cc1OC,0
Cc1ccc(NC(=O)CN(C)C(=O)COc2ccc(C(=O)c3ccc(F)cc3)cc2)cc1,0
Clc1ccc(CN2C3=NCCCN3c3ccccc32)cc1,136*
CCOC(=O)Cn1c(C)nc2c(C(=O)OCC)sc(C)c2c1=O,76*
Cn1nnnc1SCC(=O)c1cccs1,-9
OC(CNCC1CCCO1)Cn1c2ccc(Cl)cc2c2cc(Cl)ccc21 (stereo not drawn),89*
O=C1CN(c2ccccc2F)C(=O)CN1c1ccccc1F,412*
COC(=O)c1c([N+](=O)[O-])c(OC)c(OC)c(OC)c1[N+](=O)[O-],8
Cc1ccc(CN2CCN(C(=O)c3ccco3)CC2)cc1,422*
CS(=O)(=O)N(CC(=O)NCc1ccccn1)c1ccc2c(c1)OCCO2,37
Cc1ccc(-n2c(CNc3ccc(F)cc3)nnc2SCC(=O)N2CCCC2)cc1,162*
CC(=O)Nc1ccccc1OCC(=O)NCCC1=CCCCC1,-9
CCCCN1C(=O)C(O)(CC(=O)c2c(C)coc2C)c2ccccc21 (stereo not drawn),2
Cc1nnc(NC(=O)CSc2ncn(-c3ccccc3)n2)s1,0
Oc1ccc(CN2CCN(Cc3ccccc3)CC2)c2cccnc12,-50
COc1ccc(/C(N)=N/OC(=O)Oc2ccccc2)cc1OC,-2
SMILES,INS promoter act
CCCCc1ccc(NC(=S)NCCc2ccc(F)cc2)cc1,-5
CCCn1c(CCC(=O)O)ccc1-c1cccs1,-3
CC(=O)c1c(C)oc2c1C(=O)c1ccccc1C2=O,4
CCOc1ccc(NC(=O)CCn2cccc2)cc1,-73
O=C(CSc1nnnn1C1CCCCC1)NCc1cccc(C(=O)O)c1,-3
O=C(CCCCCN1C(=O)CCC1=O)Nc1ccc2c(c1)OCO2,475*
COc1ccc2c(=O)c(N3C(=O)c4ccccc4C3=O)coc2c1,28
CCOC(=O)c1c(C)n2c3c(cc(C)cc13)CCC2,0
Fc1ccc(-c2csc(=S)[nH]2)cc1,279*
CC(=O)c1c(C)[nH]c(C(=O)CSc2nnc(C)s2)c1C,0
O=C1NCC(COc2ccc(Cl)cc2)O1 (stereo not drawn),0
CCOCc1nnc(NC(=O)c2ccco2)s1,144
CCN=C1SC(CC(=O)NCCc2ccc(OC)c(OC)c2)C(=O)N1CC (stereo not drawn),0
COc1ccc(S(=O)(=O)N2CCN(CC(=O)Nc3cccc(F)c3)CC2)cc1,-3
O=C(CCCn1c(=S)[nH]c2cc3c(cc2c1=O)OCO3)NC1CC1,4
COc1ccc2oc3ccc(OC)cc3c(=O)c2c1,145*
Cc1c2ccccc2nc2c(F)c(NC(C)C)c(F)c(F)c12,233*
C=CCNC(=O)C(=O)NCCOc1ccccc1Cl,3
O=C(Nn1c(C2CCC2)nc2ccccc2c1=O)c1cccs1,0
O=c1c2cnn(-c3ccccc3Cl)c2ncn1Cc1cccnc1,0
Cc1ccc(S(=O)(=O)Nc2cccc(NC(=O)CN3CCCCC3)c2)cc1,0
Cc1cc(NC(=O)CCSc2ccccc2)ccc1Br,10
O=C(Nc1ccc(Br)c(Cl)c1)C1CC1,-75
Cc1ccc(CS(=O)(=O)CCC(=O)NCCC2=CCCCC2)cc1,0
CCOC(=O)C(C)Sc1ncc(-c2ccccc2)cn1 (stereo not drawn),0
SMILES,INS promoter act
COCCN(C(=S)Nc1ccc(C(C)C)cc1)C(C)c1cccs1 (stereo not drawn),7
N#CC(C#N)=C1C=C2C=C(N3CCCCC3)CCC2CC1 (stereo not drawn),212*
Cc1cc(C)c2cc(CN(Cc3cccnc3)C(=O)c3ccc(F)cc3)c(Cl)nc2c1,130*
O=C1C(=O)N(CCc2c[nH]c3ccccc23)C(c2cccnc2)/C1=C(/O)c1ccccc1 (stereo not drawn),0
CCOC(=O)c1cc2sccc2n1Cc1ccccc1,0
C#CCSc1nnc(-c2sc(-c3ccccc3)nc2C)n1C,107
O=C(NCCCn1ccnc1)C(=O)Nc1ccccc1,127
CCOc1ccc(S(=O)(=O)NCc2ccc(OC)cc2)c2cccnc12,0
O=C(NCCCN1CCOCC1)c1cc(-c2ccccc2)on1,32
COc1ccc(CCNC(=O)C2CCN(S(C)(=O)=O)CC2)cc1,9
CC(C)C(NS(=O)(=O)c1cccs1)C(=O)NCc1ccc2c(c1)OCO2 (stereo not drawn),162*
COC(=O)CC(c1ccc(C(C)C)cc1)n1cccc1 (stereo not drawn),7
Cc1cc2cc(C=C(C#N)C#N)c(Cl)nc2cc1C,-7
COc1ccc(S(=O)(=O)N2CCOCC2)cc1NC(=O)CSc1nnc2ccccn12,0
COc1ccc(C)cc1NC(=O)NCc1ccc(F)cc1,7
Cn1cc([N+](=O)[O-])c(C(=O)N/N=C/c2ccc3c(c2)OCO3)n1,-78
N#CCCn1nc(-c2ccccc2)cc1-n1c(C(F)(F)F)nc2ccccc21,0
COc1ccc(/C=C2\C(=O)NCC(=O)N2Cc2ccccc2)cc1,-9
O=C1COc2ccc(C(=O)CSc3nnc(Cc4cccs4)n3-c3ccc(Cl)cc3)cc2N1,2
Cc1ccc(C(=O)OCC2OC3OC(C)(C)OC3C2O)cc1 (stereo not drawn),10
C=CCSc1nn2c(=O)c3ccccc3nc2s1,130*
CCOC(=O)COn1c(=O)c(-c2ccc(OC)c(OC)c2)[n+]([O-])c2ccccc21,0
CCCCNC(=O)COc1ccccc1[N+](=O)[O-],-7
COc1cccc(CSc2nnc(-c3ccc(F)cc3)o2)c1,6
CC(=O)Nc1c(C(=O)c2ccccc2)oc2ccccc12,-71
SMILES,INS promoter act
COc1ccc(C(=O)n2nc(C)cc2Nc2ccccc2)cc1,6
CC(=O)NC(Cc1c[nH]c2ccccc12)C(=O)OCC(=O)N1CCCCCC1 (stereo not drawn),-6
Cc1noc(NS(=O)(=O)c2ccc(NC(=O)Nc3ccc(Cl)c(Cl)c3)cc2)c1C,-75
O=c1cc(NS(=O)(=O)c2ccccc2)nc(SCc2ccc(Cl)cc2)[nH]1,-8
CCCCN(CCCC)NC(=O)c1ccccc1,-7
COc1ccc(C)cc1NC(=O)CSc1nnc(CC(=O)Nc2ccccc2C)n1C,-67
CC(C)CNC(=O)CC(=O)NN=C1CCCC1,-7
Cc1cc(-n2nc(C)cc2C)nc(N)n1,-8
CCOC(=O)c1c(Cc2ccccc2)c[nH]c1C,6
Cc1ccc(S(=O)(=O)N2CCN(C(=O)CN3CCCCC3)C2C(C)C)cc1 (stereo not drawn),6
